# Most compounds without a hit are left out; they make up all but 3.2% or so of the library.
# JMJD2C inh: blocks human GASC-1 demethylase activity. Q9H3R0. GST-JMJD2C(1-420) H3K9me3 demethylation, DELFIA europium. inhibition, % at 2.35 µM. actives 0.069% (n = 330,000). AID 2099;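 active = more than half of a compound's replicate wells show inhibition beyond 50%, single wells judged on their own value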;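 also: signal counts dimethyl H3K9 product captured on neutravidin plate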
# DAX1 inh-1: inhibits human nuclear receptor DAX1. P51843. HEK293 Gal4-DAX1 luciferase reporter, luminescence. inhibition, % at 6.75 µM. actives 0.99% (n = 340,000). AID 504766;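 active = inhibition above the mean over all tested compounds plus 3 SD, cut at about 4.2% in these data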;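 also: inhibition shows as a rise in luminescence from relieved DAX1 repression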
# Target sequence (P51843 207-470 limits assumed): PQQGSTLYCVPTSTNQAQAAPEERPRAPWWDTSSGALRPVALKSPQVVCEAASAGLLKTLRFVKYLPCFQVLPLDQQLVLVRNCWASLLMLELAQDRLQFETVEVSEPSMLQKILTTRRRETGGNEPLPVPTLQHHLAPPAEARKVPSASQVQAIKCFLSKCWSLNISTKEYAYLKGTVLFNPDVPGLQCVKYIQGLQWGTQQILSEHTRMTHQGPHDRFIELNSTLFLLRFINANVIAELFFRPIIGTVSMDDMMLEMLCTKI
# DAX1 inh-2: DAX1 (NR0B1) inhibition, primary screen | actives 1.1% (n = 370,000) | inhibition, % at 6.8 µM | HEK293T StAR-luciferase reporter, SF-1/DAX-1 repression relief | AID 652010;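 active = inhibition above the mean over all tested compounds plus 3 SD, cut at about 3.6% in these data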;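 also: higher inhibition means more luminescence from relief of DAX-1 repression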
# SMARCA2 act: activators of SMARCA2 function; actives 1% (n = 370,000); MG213 cells, MMTV-luciferase reporter, dexamethasone, overnight; activation, % at 9.1 µM; in the data active = activation above about 7.8%
# NR2E3 ag-1: activates human photoreceptor nuclear receptor NR2E3 | AID 2300 | GST-NR2E3/biotin-RetCOR TR-FRET, 1536-well | actives 0.12% (n = 320,000) | Q9Y5X4 | inhibition of corepressor binding, % at 4.78 µM;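 active = percent inhibition above the cutoff of mean plus 3 SD of all tested compounds, set per screening campaign, cut at about 20% in these data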
# Target sequence (Q9Y5X4 whole entry, looked up): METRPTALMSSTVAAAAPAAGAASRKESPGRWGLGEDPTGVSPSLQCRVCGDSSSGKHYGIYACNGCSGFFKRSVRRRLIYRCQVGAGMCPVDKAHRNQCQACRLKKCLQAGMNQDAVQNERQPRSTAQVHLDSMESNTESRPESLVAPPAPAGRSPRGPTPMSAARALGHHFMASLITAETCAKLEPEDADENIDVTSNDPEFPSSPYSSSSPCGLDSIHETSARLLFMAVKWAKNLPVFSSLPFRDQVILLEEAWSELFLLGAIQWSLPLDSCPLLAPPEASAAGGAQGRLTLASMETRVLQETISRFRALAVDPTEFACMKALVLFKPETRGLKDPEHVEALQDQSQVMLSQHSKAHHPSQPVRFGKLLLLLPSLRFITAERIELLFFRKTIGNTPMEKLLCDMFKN
#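 Material: NR2E3–RetCOR corepressor complex | Quantity: 1.35 nM GST-tagged NR2E3 final | Schedule: 5 h at 4 °C | Replication: Singlicate compound wells | Reagent: RetCOR corepressor, biotinylated, 7 nM | Controls: Biotin wells as high control, 0.6% DMSO wells as low control | Signal: TR-FRET, Eu(K)-anti-GST donor, streptavidin-D2 acceptor, ex 340, em 617/671 nm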
# NR2E3 ag-2: human photoreceptor-specific nuclear receptor agonism | Q9Y5X4 | CHO-S Gal4-NCOR/VP16-NR2E3 two-hybrid, luciferase | inhibition of corepressor binding, % at 3.98 µM | actives 0.35% (n = 360,000);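 active = inhibition above the mean of all tested compounds plus 3 SD, cut at about 70% in these data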;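 also: higher means lower luciferase signal from less NR2E3 corepressor binding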
# SMARCA2 act conf: SMARCA2 activation, confirmation screen; shares compounds with SMARCA2 act; MG213 cells, MMTV-luciferase with dexamethasone, luminescence, overnight; MG213 cells expressing E1A, Rb sequestered; DMSO wells 0%, reference activator 100%; activation, % at 9.1 µM; actives 30% (n = 3,500);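 active = activation above its plate's cutoff, the mean activation of tested wells plus 3 SD, cut at about 7.9% in these data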
# GAL4-VP16 Luc: GAL4-VP16 reporter activation counter-screen; activation, % at 9.1 µM; shares compounds with SMARCA2 act; HEK293 GAL4-VP16 pG5luc reporter, luciferase luminescence; scaled: DMSO wells 0%, SAHA wells 100%; actives 41% (n = 3,500);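 active = activation above the solvent-only control well mean plus 3 SD, averaged across control plates, cut at about 5.2% in these data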
# A number is an active result; - = inactive; . = no result given.
SMILES,JMJD2C inh,DAX1 inh-1,DAX1 inh-2,SMARCA2 act,NR2E3 ag-1,NR2E3 ag-2,SMARCA2 act conf,GAL4-VP16 Luc
Cn1c(=S)c2[nH]c(SCc3cccnc3)nc2n(C)c1=O,.,-,-,-,.,-,.,.
Cc1ccc(/C=N/NC(=O)c2ccncc2)s1,-,-,-,-,-,-,.,.
CCOC(=O)c1cccc(NC(=O)c2cccnc2)c1,-,-,-,-,-,-,.,.
CNC(C)C#Cc1ccc2c(=O)c3ccccc3oc2c1 (stereo not drawn),-,-,-,9.2,-,-,13,-
CN1C2CCC1/C(=C\c1ccc(F)cc1)C(=O)/C2=C/c1ccc(F)cc1,-,-,-,-,-,-,.,.
COc1ccccc1NC(=O)Nc1nc2ccc(S(N)(=O)=O)cc2s1,-,-,-,10.1,-,-,15.1,6.3
CCc1c(O)nc(SCC(=O)NC(C)(C)C)n(-c2ccccc2)c1=O,-,-,-,8.1,-,-,-,-
O=C(Nc1nc(=O)c2ccccc2s1)c1ccccc1,-,-,-,24.0,-,-,-,9.6
Cc1ccc(-c2nc3ncccn3c2NC(=O)c2ccccc2)cc1,.,.,-,-,.,.,.,.
CCN(C[C@H]1N[C@@](Cc2ccccc2)(C(=O)OC)[C@H]2C(=O)N(Cc3ccccc3)C(=O)[C@@H]12)C(=O)NC(C)C,-,-,-,9.2,.,-,-,-
CCc1cccc(CC)c1NC(=O)CN1C2CCCC1CC(NC(=O)Nc1cccc(OC)c1)C2 (stereo not drawn),-,-,-,11,-,-,-,-
O=C(N/N=C/c1ccc(-c2ccccc2C(=O)O)o1)c1cccs1,-,-,-,8.6,-,-,-,-
CCC(=O)N(C)C[C@@H]1[C@H](c2ccc(C3=CCCCC3)cc2)[C@H](CO)N1C(=O)CC,.,.,-,-,.,.,.,.
O=S1(=O)c2c(cccc2N2CCSCC2)Oc2ccccc2CN1Cc1cn(Cc2ccc(Cl)cc2)nn1,.,.,-,-,.,.,.,.
O=C(NCC1CCCN1S(=O)(=O)c1cccs1)c1ccccc1F (stereo not drawn),-,-,-,8.4,-,-,-,-
O=C1CSc2ccc(C(=O)NCCC3=CCCCC3)cc2N1,-,-,-,9.8,-,-,-,6.8
CCCCNC(=O)C1(C(=O)c2ccc(OC)cc2)CC(C(=O)OCC)=NO1 (stereo not drawn),.,.,-,-,.,.,.,.
COc1ccc(/C(C)=N/N2C(=O)c3ccccc3NC2c2ccc(O)c(OC)c2)cc1 (stereo not drawn),-,-,-,-,-,-,.,.
Brc1ccccc1OCCCCCN1CCOCC1,-,-,-,10,-,-,-,-
O=C(Nc1nnc(-c2ccc(F)cc2)s1)Nc1ccccc1F,-,.,-,-,-,-,.,.
O=C(Nc1nc2c(s1)C(=O)CCC2)c1ccccc1,-,-,-,8.3,-,-,9.7,12.0
CN(C)CC(c1ccc(O)cc1)C1(O)CCCCC1 (stereo not drawn),.,.,-,-,.,.,.,.
O=C(Cn1nnc(-c2ccncc2)n1)Nc1ccc(F)cc1F,.,.,-,-,.,.,.,.
O=C(N/N=C/c1ccncc1)c1cccs1,-,-,.,.,-,-,.,.
Cc1cc(O)ccc1Nc1cc(-c2cccc(N(C)C)c2)ncn1,.,.,4.2,11.2,.,-,11.2,10.8
SMILES,JMJD2C inh,DAX1 inh-1,DAX1 inh-2,SMARCA2 act,NR2E3 ag-1,NR2E3 ag-2,SMARCA2 act conf,GAL4-VP16 Luc
CCCCNc1c(-c2cc3ccccc3o2)nc2nc(C)cc(C)n12,.,.,-,-,.,-,.,.
COC(=O)N/N=C(\C)c1ccc(Br)cc1,-,-,-,-,-,-,.,.
COc1ccc2c(c1)CCCN2C(=O)C1CCCN(S(=O)(=O)c2cccc3ccccc23)C1 (stereo not drawn),.,.,-,-,.,.,.,.
CC(=O)CC[C@H]1CC[C@]2(CCCN(S(C)(=O)=O)C2)O1,.,.,-,-,.,.,.,.
Cc1occc1C(=O)N/N=C/C(Br)=C\c1ccccc1,-,-,-,-,-,-,.,.
COc1ccccc1CC(=O)N1CCC(CCC(=O)NC2CC2)CC1,-,-,-,8.8,-,-,-,-
O=C(Nc1cccc(F)c1)c1ccccc1-c1ccccc1,-,-,-,9.0,-,-,-,-
C=CCn1c(Cc2cccs2)nnc1SCC(=O)Nc1ccc2c(c1)OCO2,.,.,-,-,.,.,.,.
COc1ccc(OC)c(NC(=O)NC2CCCCCCC2)c1,-,-,-,-,.,-,.,.
Cc1ccc(-c2cccc(=O)o2)cc1,.,.,-,-,.,.,.,.
CN(C)CCNC(=O)c1cccc(-c2cc(NC=O)c3ncc(-c4cccc(C(F)(F)F)c4)n3c2)c1,.,.,-,33.6,.,-,28.8,-
O=C1C[C@H](C(=O)Nc2ccc(Cl)cc2)[C@@H](c2ccccc2)O1,.,.,-,-,.,.,.,.
CCC1(c2ccc(Cl)cc2)NC(=S)N(c2ccc(C)cc2)N1 (stereo not drawn),-,-,-,9.3,-,-,-,-
Cc1ccc(NC(=S)NC2CC3CCCC(C2)N3Cc2ccco2)cc1 (stereo not drawn),-,-,-,10,-,-,-,-
CSc1nc(NCC(C)O)c2c3c(sc2n1)CN(C)CC3 (stereo not drawn),-,-,-,-,-,-,.,.
CCOc1cc(/C=C2\CN(CC)C/C(=C\c3ccc(O)c(OCC)c3)C2=O)ccc1O,-,-,-,10.1,-,-,-,-
O=C(CCNC(=O)c1ccc([N+](=O)[O-])cc1)NCCC1=CCCCC1,-,-,-,-,-,-,.,.
CCNS(=O)(=O)c1ccc(OCCNS(C)(=O)=O)cc1,-,-,-,8.1,-,-,-,-
O=C1c2cccc(NCCNCCO)c2C(=O)c2cccc(NCCNCCO)c21,.,-,-,10.3,.,-,-,-
Cc1cccc(OCc2cc(-c3ccccc3)no2)c1C,-,-,-,8.9,-,-,-,6.5
Cc1ccc(-c2cc(C(=O)NN=Cc3ccc(N(C)C)cc3)[nH]n2)cc1C,.,.,-,-,.,.,.,.
CCn1c(COc2ccc(C)cc2)nnc1SCC(=O)Nc1ccc(C(=O)OC)cc1,.,.,-,-,.,.,.,.
O=[N+]([O-])c1cccnc1Oc1ccccc1F,-,-,-,9.6,-,-,-,-
O=C(O)c1cc(S(=O)(=O)N2CCOCC2)c[nH]1,-,-,-,-,-,-,.,.
